# Results from PMC10739612 (ACS Chemical Neuroscience, 2023).
# Experiments:
# [1] = test system: i3Neurons stably expressing LC3-RFP-GFP; assay: LC3-RFP-GFP dual reporter live imaging in i3Neurons; assay type: cell-based, human
# Summary of the method: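 iPSC-derived i3Neurons stably expressing LC3-RFP-GFP, DIV 10; 0.1% DMSO or test compound 15 μM for 72 h, or BafA1 100 nM for 24 h. Live Fast Airyscan at 37 °C; single mid-cell scan, 488/560 nm. GFP+RFP+ vesicles scored as autophagosomes, RFP-only as autolysosomes. Autolysosome size and intensity from red-channel particle analysis. Three experiments, 60–70 cells per treatment; mean ± SEM.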
# [2] = test system: HeLa cells expressing eGFP-LC3; assay: eGFP-LC3 puncta formation assay; assay type: cell-based
# Summary of the method: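 HeLa stably expressing eGFP-LC3, 3000 cells/well (384-well), 24 h at 37 °C, then 4 h compound exposure. PFA fixation (12 min RT), Hoechst 2 μg/mL; imaged at 10× (DAPI/FITC). Screen hits: Z' >0.4, CV <20%, z-score >2.199 in two replicates. EC50 from 12-point doses (300–0.146 or 1000–0.488 μM by series), excluding concentrations with <40% viability; three experiments in duplicate, mean ± SEM.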
# [3] = biological target: T1, Lamin A/C (Homo sapiens, UniProt P02545); assay: Pulldown validation and competition, immunoblot for Lamin A/C; assay type: binding; settings: Biotin-RH1115 50 μM, HeLa lysate
# T1 sequence (P02545 1-566 limits assumed): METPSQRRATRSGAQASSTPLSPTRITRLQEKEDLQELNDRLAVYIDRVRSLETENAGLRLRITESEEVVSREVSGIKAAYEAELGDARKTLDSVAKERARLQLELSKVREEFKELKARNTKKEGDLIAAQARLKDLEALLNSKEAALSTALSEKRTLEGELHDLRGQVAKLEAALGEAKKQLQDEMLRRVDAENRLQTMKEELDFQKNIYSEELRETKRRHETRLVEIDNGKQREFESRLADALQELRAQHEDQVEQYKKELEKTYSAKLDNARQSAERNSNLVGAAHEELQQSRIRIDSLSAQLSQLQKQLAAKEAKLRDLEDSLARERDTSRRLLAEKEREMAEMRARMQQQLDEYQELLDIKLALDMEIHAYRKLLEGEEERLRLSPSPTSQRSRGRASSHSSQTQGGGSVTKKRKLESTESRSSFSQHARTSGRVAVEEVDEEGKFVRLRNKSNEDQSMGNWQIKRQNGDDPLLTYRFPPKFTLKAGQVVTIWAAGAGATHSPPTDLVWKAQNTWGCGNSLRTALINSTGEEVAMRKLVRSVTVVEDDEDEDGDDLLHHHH
# Summary of the method: (§1)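 HeLa grown 3 days to confluency; lysate cleared 18,000g, 30 min, 4 °C; protein by BCA. Streptavidin magnetic beads preloaded 2 h at 4 °C with biotinylated probe (50 μM) or biotin acid (50 μM). 500 μg lysate added (200 μL), 16 h; beads washed with PBS, eluted in 1× SDS loading buffer, immunoblotted. Competition: free test compound 100 μM added with lysate, 16 h, 4 °C.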
# [4] = biological target: T2, LAMP1 (Homo sapiens, UniProt P11279); assay: Pulldown validation and competition, immunoblot for LAMP1; assay type: binding; settings: Biotin-RH1115 50 μM, HeLa lysate
# T2 sequence (P11279 29-417): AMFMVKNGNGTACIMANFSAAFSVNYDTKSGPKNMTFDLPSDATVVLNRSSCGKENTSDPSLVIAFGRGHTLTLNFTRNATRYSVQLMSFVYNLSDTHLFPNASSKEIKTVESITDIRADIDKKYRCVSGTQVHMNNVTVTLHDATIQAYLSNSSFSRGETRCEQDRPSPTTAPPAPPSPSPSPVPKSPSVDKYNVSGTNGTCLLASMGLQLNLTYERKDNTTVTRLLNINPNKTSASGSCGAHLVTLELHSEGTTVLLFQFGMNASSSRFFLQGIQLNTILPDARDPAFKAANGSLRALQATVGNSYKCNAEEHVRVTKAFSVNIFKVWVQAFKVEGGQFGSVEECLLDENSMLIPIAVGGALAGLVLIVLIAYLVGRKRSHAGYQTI
# Summary of the method: as §1
# [5] = test system: LC3-II levels in HeLa cells; assay: LC3 immunoblotting; assay type: cell-based; settings: 4 h, 1a 20 μM, 2a 40 μM, further increase with BafA1 100 nM
# [6] = test system: phosphorylation of the mTOR substrate p70S6K in HeLa cells; assay: P70S6K and phospho-P70S6K immunoblotting; assay type: cell-based; settings: 1a 20 μM, 2a 40 μM, compared to rapamycin 1 μM
# Summary of the method: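 Same HeLa immunoblot workflow as for LC3, with test compound at 40 μM and 1% BSA for blocking. Probed for phospho-p70S6K and β-actin (anti-rabbit HRP secondary), then stripped and reprobed for total p70S6K; densitometry in ImageJ.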
# [7] = test system: i3Neurons; assay: Cell viability assay in i3Neurons; assay type: cell-based, human; settings: 72 h from DIV 7; DS1040 20 μM, RH1096 40 μM, RH1103 40 μM, RH1115 15 μM
# Summary of the method: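 Viability check: DIV 10 i3Neurons on coated coverslips exposed 72 h (0.1% DMSO vehicle), fixed, immunostained for Tau and LAMP1. 5–6 random high-magnification fields per sample; neurons per unit area counted. Tau staining used to confirm normal morphology and neurite integrity. Mean ± SEM, three independent experiments.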
# [8] = test system: HeLa cells; assay: Cell viability assay by nuclear count; assay type: cell-based; settings: 4 h, relative to DMSO
# [9] = test system: LAMP1; assay: LAMP1 expression immunoblotting in HeLa cells; assay type: cell-based; settings: 50 μM, 24 h, vs control
# Summary of the method: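 HeLa seeded at 300,000 cells/mL in 6-well plates; 0.1% DMSO or test compound 50 μM. Lysates cleared 12,000 rpm, 30 min, 4 °C; 10% SDS-PAGE, PVDF transfer; 5% blocker in TBS-T; primary antibody overnight 4 °C, HRP secondary 1 h RT; chemiluminescent detection; band quantification in ImageJ.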
# [10] = test system: i3Neurons; assay: Analysis of lysosomal; assay type: cell-based, human; settings: 15 μM, 72 h, vs DMSO
# Summary of the method: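 DIV 10 i3Neurons on poly-L-ornithine/laminin-coated glass coverslips; 72 h exposure, 0.1% DMSO vehicle; fixed, LAMP1-immunostained, imaged by high-resolution confocal. Soma outlined, thresholded, ImageJ particle analysis (minimum 0.002 μm²) giving vesicle mean size, intensity and count per neuron. Three independent experiments, 20–25 neurons per treatment; mean ± SEM.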
structure (smiles),measurement,setting,value
"CO/C1=C\C(C)=C\[C@@H](C)[C@@H](O)[C@@H](C)C/C(C)=C/C=C/[C@H](OC)[C@@H]([C@@H](C)[C@@H](O)[C@H](C)[C@@]2(O)C[C@@H](O)[C@H](C)[C@@H](C(C)C)O2)OC1=O [BafA1, bafilomycin A1, reference compound]",percentage of autolysosomes,"[1]; BafA1 100 nM 24 h, compared with RH1115 or DMSO",far less
same,number of autophagosomes per neuronal cell body,"[1]; RH1115 15 μM 72 h, BafA1 100 nM 24 h",massively increased
"O=C(CCCCC1SCC2NC(=O)NC21)NCCOCCOCCOCCn1nncc1CCCC(=O)OCC1CN(Cc2ccccc2)CC12CCN(CC1CCCCC1)CC2 (stereo not shown) [Biotin-RH1115, (2-Benzyl-8-(cyclohexylmethyl)-2,8-diazaspiro[4.5]decan-4-yl)methyl 4-(1-(13-Oxo-17-(2-oxohexahydro-1H-thieno[3,4-d]imidazol-4-yl)-3,6,9-trioxa-12-azaheptadecyl)-1H-1,2,3-triazol-5-yl)butanoate]",EC50,"[2]; Homo sapiens, HeLa, 4 h, read-out: EC50 in the eGFP-LC3 puncta formation assay",46.2 µM
same,Lamin A/C capture in pulldown eluent (western blot),[3],highly enriched
same,glycosylated LAMP1 capture in pulldown eluent (western blot),[4],pulled down and concentrated in the eluent
"CCCn1cc(CN2CCc3nc(N4CCN(C)CC4)[nH]c(=O)c3CC2)c2ccccc21 [Compound 1a, 2-(4-Methylpiperazin-1-yl)-7-((1-propyl-1H-indol-3-yl)methyl)-3,5,6,7,8,9-hexahydro-4H-pyrimido[4,5-d]azepin-4-one]",LC3-II levels by western blot,[5],significant increase
same,phosphorylation of p70S6K (mTOR dependence of autophagy activation),[6],mTOR-independent manner
same,cytotoxicity in i3Neurons (cell density at end of treatment),[7],no overt cytotoxicity
"CCCn1cc(CN2CCc3nc(-c4ccccc4)[nH]c(=O)c3CC2)c2ccccc21 [Compound 1c, 2-Phenyl-7-((1-propyl-1H-indol-3-yl)methyl)-3,5,6,7,8,9-hexahydro-4H-pyrimido[4,5-d]azepin-4-one]",cytotoxicity (percent viability by nuclear count),[8],increase in cell death at concentrations that are close to the concentrations that induced autophagy
"OCC1CN(Cc2ccccc2)CC12CCN(Cc1ccccn1)CC2 (stereo not shown) [Compound 2a, (2-Benzyl-8-(pyridin-2-ylmethyl)-2,8-diazaspiro[4.5]decan-4-yl)methanol]",LC3-II levels by western blot,[5],significant increase
same,phosphorylation of p70S6K (mTOR dependence of autophagy activation),[6],mTOR-independent manner
same,cytotoxicity in i3Neurons (cell density at end of treatment),[7],no overt cytotoxicity
"OCC1CN(Cc2ccccc2)CC12CCN(Cc1ccccc1)CC2 (stereo not shown) [Compound 2b, (2,8-Dibenzyl-2,8-diazaspiro[4.5]decan-4-yl)methanol]",fold increase in potency compared to RH1096 (eGFP-LC3 puncta formation),[2]; relative to RH1096,3 fold
same,cytotoxicity in i3Neurons (cell density at end of treatment),[7],no overt cytotoxicity
"OCC1CN(Cc2ccccc2)CC12CCN(CC1CCCCC1)CC2 (stereo not shown) [Compound 2c, (2-Benzyl-8-(cyclohexylmethyl)-2,8-diazaspiro[4.5]decan-4-yl)methanol]",fold increase in potency compared to RH1096 (eGFP-LC3 puncta formation),[2]; relative to RH1096,6 fold
same,ratio of glycosylated/non-glycosylated LAMP1,[9],significant increase
same,cytotoxicity in i3Neurons (cell density at end of treatment),[7],no overt cytotoxicity
same,intensity of LAMP1 vesicles,[10],increased
same,mean size of LAMP1 vesicles,[10],increased
same,autolysosome size relative to DMSO-treated condition,"[1]; 15 μM, 72 h",~3 times
same,total RFP intensity per autolysosome vesicle,"[1]; 15 μM, 72 h, vs DMSO",increased
"OCC1CN(Cc2ccccc2)CC12CCN(Cc1ccncc1)CC2 (stereo not shown) [Compound 2d, (2-Benzyl-8-(pyridin-4-ylmethyl)-2,8-diazaspiro[4.5]decan-4-yl)methanol]",fold decrease in potency compared to RH1096 (eGFP-LC3 puncta formation),[2]; relative to RH1096,2 fold
